Calpain2 inh = blocks pig calpain II enzyme activity; inhibition, % at 16 µM; purified calpain II, fluorogenic peptide substrate, 30 min; 220,000 compounds, 0.37% hits;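 active = inhibition above about 50%, limit read from the data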
Mdm2 ligase inh = inhibitors of human Mdm2 E3 ubiquitin ligase | Q00987 | cell-based MDM2 ubiquitination luciferase reporter, 2 h; 0 = plate control, 100 = twice control, blank-subtracted | signal enhancement, % at 5 µM | 210,000 compounds, 0.11% hits | AID 1230;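 active = signal enhancement of 30% or more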;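 note: luminescence tracks abundance of the self-degrading MDM2-luciferase fusion protein; higher signal means inhibition of MDM2 E3 ligase activity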
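Timing – 2 h compound exposure at 37 °C · Assay system – mammalian cells stably expressing self-ubiquitinating, self-degrading MDM2 E3–luciferase fusion · Amount – 2000 cells seeded into each well · Measure – % luminescence enhancement versus blank-corrected plate control mean · Measured by – SteadyLite luminescence, 15 min reagent step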
Arbovirus inh = arbovirus infection inhibition; 200,000 compounds, 0.37% hits; arbovirus infection cell-based antiviral screen; AID 1251; inhibition, % at 10 µM; in the data active = inhibition above about 30%
ROMK mod = modulates human ROMK potassium channel activity; 130,000 compounds, 2% hits; Tet-inducible ROMK, thallium flux fluorescence; actives lie on both sides; P48048; B-score at 10 µM; AID 1918;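 active = signal ratio slope over the read window, or its plate-corrected B-score, at least 3 SD from the plate mean, either direction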;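 note: B-score of the F/F0 ratio slope over 7 to 12 s after thallium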
PKD1 kinase inh = inhibitors of human PKD1 kinase. Q15139. PKD1 kinase fluorescence polarization assay. inhibition, % (test concentration not listed). 200,000 compounds, 0.056% hits. AID 797; in the data active = inhibition above about 50%
Cl transport mod = modulators of human KCC2 chloride dependent transport | KCC2 cells, thallium flux FluoZin-2 fluorescence | B-score of Tl+ flux slope (higher = more flux/activation; lower = inhibition) at 10 µM | 190,000 compounds, 2.2% hits | AID 1456;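 active = thallium flux slope and its plate-corrected score both differing from the plate sample mean at a set confidence after two filtering rounds, in either direction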;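 note: slope of fluorescence scaled to starting intensity during 10 to 20 s after thallium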
ROMK hit retest = human ROMK channel modulation, retest confirmation. normalized thallium flux (F/F0 slope) at 10 µM. ROMK thallium flux, fluorescence ratio; hits give low values. 3,000 compounds, 54% hits. shares compounds with ROMK mod;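 active = Flux at 10 µM at least 3 SD below or above vehicle control mean in one or both replicates; inconclusive = no clear call, values can overlap the other calls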
The depositor's hits bear a star; i = inactive; ? = inconclusive; . = no result given. Hits are enriched below; roughly 3.7% of the tested compounds scored in any of these assays.

SMILES | Calpain2 inh | Mdm2 ligase inh | Arbovirus inh | ROMK mod | PKD1 kinase inh | Cl transport mod | ROMK hit retest
CC(C)c1nc2c(c(=O)n(C)c(=O)n2C)n1C | 10.6 | . | . | . | . | -2.58 | .
COc1ccc(/C=N/NC(=O)c2csc(-n3nc(C)cc3C(F)(F)F)n2)cc1 | -170.8 | -10.4 | -19.8 | . | -10.3 | 0.283 | 0.0903
O=c1cc(-c2ccccc2Cl)oc2ccc([N+](=O)[O-])c(O)c12 | -22.8 | . | 7.9 | 0.351 | 2.8 | 2.41 | .
Cn1c(C(=O)NCCCN2CCN(c3ccccc3F)CC2)cc2c(=O)[nH]c3ccccc3c21 | -37.3 | 4.2 | -1.9 | . | 3.0 | -1.32 | .
CC(C(=O)O)N1C(=O)c2ccccc2C1=O (stereo unspecified) | -23.0 | -10.5 | 3.4 | 2.86* | -3.0 | 0.295 | 0.0778
O=C(c1ccc(C(F)(F)F)cc1)N1CCC(=O)N(C(COCc2ccc(C(F)(F)F)cc2)Cc2ccccc2)CC1 (stereo unspecified) | 30.9 | . | -26.3 | -4.08* | 1.0 | -0.818 | 0.0655*
N#C/C(=C\C1CC=CCC1)c1nc2ccccc2[nH]1 (stereo unspecified) | -84.6 | -13.7 | 17.1 | -7.04* | -8.3 | -0.585 | 0.045*
Cc1cc(Cl)ccc1OC(C)C(=O)Nc1ccccc1N1CCOCC1 (stereo unspecified) | 23.4 | -7.1 | 3.7 | . | -5.8 | -0.736 | ?
O=C(O)CCCC(=O)Nc1cccc(C(=O)Nc2ccccc2C(=O)O)c1 | -26.1 | -5.5 | 5.1 | -0.202 | 0.6 | -0.696 | .
CC(C)OC(=O)NC(Nc1ccccc1C(=O)O)(C(F)(F)F)C(F)(F)F | -74.4 | 0.8 | . | . | . | 0.459 | 0.0756
O=c1c(Cl)c(O)c2cccc3c4ccccc4n1c23 | -428.9 | -10.8 | 12.3 | 0.103 | -12.4 | -1.76 | 0.0854
Cc1cc(Cl)n2c(nc3ccccc32)c1C#N | -370.0 | -22.1 | 10.2 | -4.97* | -1.4 | -1.83 | 0.0357*
Cc1cc(N=Cc2cc(Br)ccc2O)no1 | 0.6 | -1.0 | -3.0 | . | -3.7 | -0.51 | ?
COc1cc(OC)cc(C(=O)N[C@H](C(=O)Nc2ccccc2N2CCOCC2)C(C)C)c1 | 1.6 | 3.7 | -11.0 | 1.17 | -6.1 | 0.213 | .
Cc1cnc(C(=O)N2CCCC(C(=O)c3ccc(Cl)cc3C)C2)cn1 (stereo unspecified) | 24.6 | -3.5 | 4.2 | 0.797 | -8.8 | 0.256 | .
O=c1[nH]c2ccccc2nc1/C=C(\O)c1cccs1 | -34.9 | -16.9 | -9.8 | -2.53* | -5.2 | -0.144 | 0.0455*
CC1CN(c2nc3ccccc3cc2-c2ccccc2)CC(C)O1 (stereo unspecified) | -43.1 | 0.4 | 0.4 | . | -6.6 | -0.711 | .
CCOC(=O)c1c2ccc(OCC(=O)NN)cc2n2ccccc12 | i | 0.0 | -18.7 | -2.8* | -2.6 | -3.67 | 0.0549*
N#CC1=C(N)N(c2ccc(F)cc2)C2=C(C1c1ccc(O)cc1)S(=O)(=O)CC2 (stereo unspecified) | 11.4 | -5.1 | 17.8 | -0.766 | -3.0 | -0.182 | .
CCOc1cc(/C=C2\NC(=S)N(c3c(C)n(C)n(-c4ccccc4)c3=O)C2=O)ccc1O | 27.2 | -0.8 | 2.4 | . | -3.2 | 0.182 | .
COc1ccccc1CNCC(O)Cn1c2ccccc2c2ccccc21 (stereo unspecified) | 3.1 | 3.0 | -39.3 | -3.24* | -2.9 | 0.623 | 0.0612*
CC(C)c1ccc(OCC(=O)N(c2ccccn2)C2CCCCC2)cc1 | 11.9 | 8.5 | 3.4 | -2.58* | 1.9 | -1.47 | 0.0551*
Cc1ccc(CNS(=O)(=O)c2ccccc2[N+](=O)[O-])cc1 | 37.2 | -1.8 | -0.5 | 0.216 | -2.6 | -0.201 | .
CC(C)Cn1c2c(c(=O)[nH]c1=O)C(C(F)(F)F)(C(F)(F)F)N=C(CCC1CCCCC1)N2 | -35.2 | -11.9 | 6.7 | -0.177 | -0.2 | 0.0894 | .
Cc1ccccc1N1C(=S)NC2c3ccccc3OC1(C)C2C(=O)N(C)C (stereo unspecified) | -13.3 | -0.5 | 4.8 | -6.84* | -0.1 | 0.299 | 0.0553*
SMILES | Calpain2 inh | Mdm2 ligase inh | Arbovirus inh | ROMK mod | PKD1 kinase inh | Cl transport mod | ROMK hit retest
Cc1cc(C)nc(SCc2ccc(C(=O)N/N=C/c3ccccn3)cc2)n1 | -4.4 | -17.8 | 5.8 | -13* | -6.3 | -1.05 | 0.085
COc1ccc(C(C[N+](=O)[O-])C2(c3ccc(OC)c(OC)c3)C(=O)c3ccccc3C2=O)cc1 (stereo unspecified) | 1.0 | -11.4 | -36.0 | -5.12* | -5.7 | 0.194 | ?
O=C1NC2(CCSC2)C(=O)N1CC(=O)N(Cc1ccccc1)C1CCS(=O)(=O)C1 (stereo unspecified) | 7.9 | -14.2 | . | -0.0389 | . | 1.04 | .
Cc1onc(-c2ccccc2)c1C(=O)Nc1nc2c(s1)CCCC2 | 17.7 | -11.9 | -5.8 | 0.989 | 1.2 | 0.599 | .
N#C/C(=C/c1ccc([N+](=O)[O-])cc1)C(N)=O | -1.4 | -19.0 | 15.9 | -3.72* | -1.1 | 0.397 | 0.06*
COc1ccc(Cl)cc1NC(=O)CN(C)CC(=O)Nc1ccccc1N1CCOCC1 | 20.2 | -8.2 | -2.8 | 5.09* | 1.9 | 0.686 | ?
COc1ccc(Nc2nc(C(=O)N3CCc4cc(OC)c(OC)cc4C3)cs2)cc1 | -2.9 | . | . | . | . | . | .
CCOc1ccccc1NC(=O)C(=O)N/N=C/c1cc(Br)ccc1O | -45.4 | -14.4 | -21.8 | 0.382 | -7.8 | 0.225 | .
COc1ccc(CNC(=O)C2CCCN(S(=O)(=O)c3cc(C)ccc3OC)C2)cc1 (stereo unspecified) | 0.4 | 4.5 | -3.5 | . | -3.7 | -0.0249 | .
Fc1cccc(-c2oncc2-c2nnnn2-c2ccc(Cl)cc2)c1 | 2.6 | 9.3 | -4.0 | -7.45* | -10.8 | -1.36 | 0.0733
O=C(/C(=C/c1ccc(Cl)cc1)c1nc2ccccc2[nH]1)c1cccs1 | -14.6 | -19.4 | -46.1 | -5.42* | -1.9 | -0.443 | 0.0567*
O=S(=O)(CC(CN1CCCCC1)N1CCCCC1)c1ccc2ccccc2c1 (stereo unspecified) | -17.6 | -12.8 | -34.4 | -5.83* | 3.9 | 0.245 | 0.0588*
COC(=O)[C@H](Cc1ccccc1)NC(=O)N1CCN(c2ccccc2)CC1 | -21.0 | -6.5 | . | . | . | -0.279 | .
O=C(/C=C/c1ccc(F)cc1)c1ccc(N2CCOCC2)cc1 | 6.4 | -6.0 | . | . | . | 0.933 | .
C/C(=N/NC(=O)CNc1ccc(Cl)cc1C)c1ccc(C)cc1 | -0.5 | -3.7 | 1.8 | 11.9* | 2.9 | 1.72 | 0.0782
COc1cc2c(cc1OC)CN(c1nc(-c3cccnc3)nc3ccccc13)CC2 | -6.6 | -8.7 | -28.0 | -0.162 | -3.6 | -1.8 | 0.08
O=C1CC(c2ccc(OCCCCCOc3ccc(C4CC(=O)NC4=O)cc3)cc2)C(=O)N1 (stereo unspecified) | -2.4 | -7.4 | 6.2 | -3.45* | -3.8 | -0.509 | 0.0602*
CCc1ccc(-n2c(SCC(=O)Nc3cccc(S(=O)(=O)NC4=NCCCCC4)c3)nc3ccccc3c2=O)cc1 | -19.2 | -10.5 | 1.8 | -2.68* | -5.0 | 1.28 | ?
COc1ccccc1Nc1ncnc2nc[nH]c12 | -15.1 | -3.1 | 9.0 | 4.02* | 1.0 | 0.142 | 0.0837
O=C(c1ccc(CNc2c(N3CCCC3)c(=O)c2=O)cc1)N1CCN(C2CCCCC2)CC1 | 12.9 | . | 7.9 | 3.74* | -9.5 | 1.21 | 0.0847
COc1ccc(C(=O)C2CCCN(C(=O)c3ccoc3C)C2)cc1F (stereo unspecified) | 0.1 | -25.6 | . | . | . | 0.213 | .

From PubChem
